Measured values taken from ChEMBL document CHEMBL4699443, “Position of lipidation influences anticancer activity of Smac analogs” (Bioorg Med Chem Lett, 2019).
Non-standard residues stand in square brackets, D forms with d. Residues, ends and D or L forms follow the SMILES beside them. *: point of attachment. Pro(cis-4-OPh) = O=C(O)[C@@H]1C[C@H](Oc2ccccc2)CN1; Bip = N[C@@H](Cc1ccc(-c2ccccc2)cc1)C(=O)O; X2 = CCCCCCCCCCCCCCCCCCS(=O)(=O)CCN*; Tle = CC(C)(C)[C@H](N)C(=O)O; X1 = CCCCCCCCCCCCCCCCCCSCCN*; NMeA = CN[C@@H](C)C(=O)O

Tests used:
[1] = system: BT-474; assay: Antiproliferative activity against human BT-474 cells assessed as growth inhibition after 48 hrs by PrestoBlue dye based fluorescence assay; type: functional, cell-based; conditions: BT-474, 48 h
[2] = system: MDA-MB-361; assay: Antiproliferative activity against human MDA-MB-361 cells assessed as growth inhibition after 48 hrs by PrestoBlue dye based fluorescence assay; type: functional, cell-based; conditions: MDA-MB-361, 48 h
[3] = system: KOPN-8; assay: Antiproliferative activity against human KOPN-8 cells assessed as growth inhibition after 48 hrs by PrestoBlue dye based fluorescence assay; type: functional, cell-based; conditions: KOPN-8, 48 h
[4] = system: HL-60; assay: Antiproliferative activity against human HL60 cells assessed as growth inhibition after 48 hrs by PrestoBlue dye based fluorescence assay; type: functional, cell-based; conditions: HL-60, 48 h
[5] = system: THP-1; assay: Antiproliferative activity against human THP1 cells assessed as growth inhibition after 48 hrs by PrestoBlue dye based fluorescence assay; type: functional, cell-based; conditions: THP-1, 48 h
[6] = Antiproliferative activity against human M233 cells assessed as growth inhibition after 48 hrs by PrestoBlue dye based fluorescence assay; type: functional, cell-based; conditions: M233, 48 h
[7] = Antiproliferative activity against human M263 cells assessed as growth inhibition after 48 hrs by PrestoBlue dye based fluorescence assay; type: functional, cell-based; conditions: M263, 48 h
[8] = system: PC-3; assay: Antiproliferative activity against human PC-3 cells assessed as growth inhibition after 48 hrs by PrestoBlue dye based fluorescence assay; type: functional, cell-based; conditions: PC-3, 48 h
[9] = system: T84; assay: Antiproliferative activity against human T84 cells assessed as growth inhibition after 48 hrs by PrestoBlue dye based fluorescence assay; type: functional, cell-based; conditions: T84, 48 h
[10] = Antiproliferative activity against human UM-SCC-5 cells assessed as growth inhibition after 48 hrs by PrestoBlue dye based fluorescence assay; type: functional, cell-based; conditions: UM-SCC-5, 48 h
[11] = Antiproliferative activity against human UM-SCC-12 cells assessed as growth inhibition after 48 hrs by PrestoBlue dye based fluorescence assay; type: functional, cell-based; conditions: UM-SCC-12, 48 h
[12] = Antiproliferative activity against human UM-SCC-178 cells assessed as growth inhibition after 48 hrs by PrestoBlue dye based fluorescence assay; type: functional, cell-based; conditions: UM-SCC-178, 48 h
[13] = system: KOPN-8; assay: Induction of apoptosis in human KOPN8 cells assessed as viable cells at 10 uM after 24 hrs by AnnexinV/PI-staining based flow cytometry; type: functional; conditions: read-out: Activity
Outline: (§1)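 KOPN-8 cells treated with 1 or 10 μM compound, alone or as an equimolar two-compound mixture. Cultured for a time course, then stained with annexin V and propidium iodide. Read by flow cytometry; populations gated by annexin V/PI staining, including annexin V+/PI+ double positives.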

[14] = system: KOPN-8; assay: Induction of apoptosis in human KOPN8 cells assessed as early apoptotic cells at 10 uM after 24 hrs by AnnexinV/PI-staining based flow cytometry; type: functional; outline: as §1
[15] = system: KOPN-8; assay: Induction of apoptosis in human KOPN8 cells assessed as late apoptotic cells at 10 uM after 24 hrs by AnnexinV/PI-staining based flow cytometry; type: functional; outline: as §1
[16] = system: KOPN-8; assay: Induction of apoptosis in human KOPN8 cells assessed as necrotic cells at 10 uM after 24 hrs by AnnexinV/PI-staining based flow cytometry; type: functional; outline: as §1
[17] = system: KOPN-8; assay: Induction of apoptosis in human KOPN8 cells assessed as viable cells at 10 uM after 48 hrs by AnnexinV/PI-staining based flow cytometry; type: functional; conditions: read-out: Activity; outline: as §1
[18] = system: KOPN-8; assay: Induction of apoptosis in human KOPN8 cells assessed as early apoptotic cells at 10 uM after 48 hrs by AnnexinV/PI-staining based flow cytometry; type: functional; outline: as §1
[19] = system: KOPN-8; assay: Induction of apoptosis in human KOPN8 cells assessed as late apoptotic cells at 10 uM after 48 hrs by AnnexinV/PI-staining based flow cytometry; type: functional; outline: as §1
[20] = system: KOPN-8; assay: Induction of apoptosis in human KOPN8 cells assessed as necrotic cells at 10 uM after 48 hrs by AnnexinV/PI-staining based flow cytometry; type: functional; outline: as §1
[21] = system: KOPN-8; assay: Induction of apoptosis in human KOPN8 cells assessed as viable cells at 10 uM after 72 hrs by AnnexinV/PI-staining based flow cytometry; type: functional; conditions: read-out: Activity; outline: as §1
[22] = system: KOPN-8; assay: Induction of apoptosis in human KOPN8 cells assessed as early apoptotic cells at 10 uM after 72 hrs by AnnexinV/PI-staining based flow cytometry; type: functional; outline: as §1
[23] = system: KOPN-8; assay: Induction of apoptosis in human KOPN8 cells assessed as late apoptotic cells at 10 uM after 72 hrs by AnnexinV/PI-staining based flow cytometry; type: functional; outline: as §1
[24] = system: KOPN-8; assay: Induction of apoptosis in human KOPN8 cells assessed as necrotic cells at 10 uM after 72 hrs by AnnexinV/PI-staining based flow cytometry; type: functional; outline: as §1
[25] = system: KOPN-8; assay: Induction of apoptosis in human KOPN8 cells assessed as viable cells at 10 uM after 168 hrs by AnnexinV/PI-staining based flow cytometry; type: functional; conditions: read-out: Activity; outline: as §1
[26] = system: KOPN-8; assay: Induction of apoptosis in human KOPN8 cells assessed as early apoptotic cells at 10 uM after 168 hrs by AnnexinV/PI-staining based flow cytometry; type: functional; outline: as §1
[27] = system: KOPN-8; assay: Induction of apoptosis in human KOPN8 cells assessed as late apoptotic cells at 10 uM after 168 hrs by AnnexinV/PI-staining based flow cytometry; type: functional; outline: as §1
[28] = system: KOPN-8; assay: Induction of apoptosis in human KOPN8 cells assessed as necrotic cells at 10 uM after 168 hrs by AnnexinV/PI-staining based flow cytometry; type: functional; outline: as §1
[29] = system: KOPN-8; assay: Induction of apoptosis in human KOPN8 cells assessed as increase in caspase 9 activity at 0.1 to 50 uM after 24 hrs by Caspase-glo reagent based microplate reader analysis relative to control; type: functional; conditions: dose microM 0.1-50
[30] = Tmax in C57BL/6 mouse at 10 mg/kg, sc by LC-MS analysis; type: ADME, organism-based; conditions: in vivo
Outline: (§2)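 Mice individually weighed, then given a single SC dose of 10 mg/kg. Blood taken by retro-orbital bleeding at set time points. Plasma levels measured by triple-quadrupole LC/MS; plasma half-life derived from these levels.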

[31] = Cmax in C57BL/6 mouse at 10 mg/kg, sc by LC-MS analysis; type: ADME, organism-based; design: route subcutaneous, dose 10 mg/kg; conditions: in vivo; outline: as §2
[32] = Drug level in C57BL/6 mouse plasma at 10 mg/kg, sc after 30 mins by LC-MS analysis; type: ADME, organism-based; conditions: in vivo, 0.5 h; outline: as §2
[33] = system: MDA-MB-361; assay: Antitumor activity against sc dosed human MDA-MB-361 cells xenografted in BALB mouse administered up to 12 days by caliper analysis; type: functional, organism-based; conditions: dose mg/kg 10-20, time 12.0 day
Outline: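 Tumor-bearing mice, subcutaneous engraftment model; compound given SC at 10 or 20 mg/kg in 2% Cremophor EL, 2×5 injections (10 doses total). Read-out is tumor growth delay in days, taken at a tumor volume of 500 mm3.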

[34] = system: MCF7; assay: Antiproliferative activity against human MCF7 cells assessed as growth inhibition after 48 hrs by PrestoBlue dye based fluorescence assay; type: functional, cell-based; conditions: MCF7, 48 h
[35] = system: HepG2; assay: Antiproliferative activity against human HepG2 cells assessed as growth inhibition after 48 hrs by PrestoBlue dye based fluorescence assay; type: functional, cell-based; conditions: HepG2, 48 h
[36] = system: Hep 3B2; assay: Antiproliferative activity against human Hep3B cells assessed as growth inhibition after 48 hrs by PrestoBlue dye based fluorescence assay; type: functional, cell-based
[37] = Antiproliferative activity against human CEMTL cells assessed as growth inhibition after 48 hrs by PrestoBlue dye based fluorescence assay; type: functional, cell-based; conditions: CEM-TL
[38] = system: SK-MEL-28; assay: Antiproliferative activity against human SK-MEL-28 cells assessed as growth inhibition after 48 hrs by PrestoBlue dye based fluorescence assay; type: functional, cell-based; conditions: SK-MEL-28, 48 h
[39] = system: PANC-1; assay: Antiproliferative activity against human PANC-1 cells assessed as growth inhibition after 48 hrs by PrestoBlue dye based fluorescence assay; type: functional, cell-based; conditions: PANC-1, 48 h
[40] = system: LNCaP; assay: Antiproliferative activity against human LNCAP cells assessed as growth inhibition after 48 hrs by PrestoBlue dye based fluorescence assay; type: functional, cell-based
[41] = system: HCT-116; assay: Antiproliferative activity against human HCT116 cells assessed as growth inhibition after 48 hrs by PrestoBlue dye based fluorescence assay; type: functional, cell-based; conditions: HCT-116, 48 h
[42] = system: SW480; assay: Antiproliferative activity against human SW480 cells assessed as growth inhibition after 48 hrs by PrestoBlue dye based fluorescence assay; type: functional, cell-based; conditions: SW480, 48 h
[43] = system: FaDu; assay: Antiproliferative activity against human FADU cells assessed as growth inhibition after 48 hrs by PrestoBlue dye based fluorescence assay; type: functional, cell-based
[44] = Antiproliferative activity against human UM-SCC-6 cells assessed as growth inhibition after 48 hrs by PrestoBlue dye based fluorescence assay; type: functional, cell-based; conditions: UM-SCC-6, 48 h

SMILES: CCCCCCCCCCCCCCCCCCSCCNC(=O)[C@H](Cc1ccc(-c2ccccc2)cc1)NC(=O)[C@@H]1C[C@H](Oc2ccccc2)CN1C(=O)[C@@H](NC(=O)[C@H](C)NC)C(C)(C)C (H-[NMeA][Tle][Pro(cis-4-OPh)][Bip]-X1)
- EC50 [1]: 320 nM
- EC50 [2]: 1700 nM
- EC50 [3]: 1000 nM
- EC50 [4]: 2000 nM
- EC50 [5]: 8.7 µM
- EC50 [6]: 9.5 µM
- EC50 [7]: 2900 nM
- EC50 [8]: 2200 nM
- EC50 [9]: 2000 nM
- EC50 [10]: 960 nM
- EC50 [11]: 1100 nM
- EC50 [12]: 2700 nM
- viability at 10 µM [13]: 71%
- Activity [14]: 1.67%
- Activity [15]: 20.3%
- Activity [16]: 7.06%
- viability at 10 µM [17]: 79.3%
- Activity [18]: 0.94%
- Activity [19]: 17.8%
- Activity [20]: 1.97%
- viability at 10 µM [21]: 74.9%
- Activity [22]: 1.27%
- Activity [23]: 22.4%
- Activity [24]: 1.41%
- viability at 10 µM [25]: 87.6%
- Activity [26]: 1.81%
- Activity [27]: 9.97%
- Activity [28]: 0.63%
- fold change (FC) [29]: 1.5
- Tmax [30]: 16 h
- Cmax [31]: 15.1265 µM
- Cp [32]: 7.5633 µM
- Activity [33]: Dose-dependent effect

SMILES: CCCCCCCCCCCCCCCCCCS(=O)(=O)CCNC(=O)[C@H](Cc1ccc(-c2ccccc2)cc1)NC(=O)[C@@H]1C[C@H](Oc2ccccc2)CN1C(=O)[C@@H](NC(=O)[C@H](C)NC)C(C)(C)C (H-[NMeA][Tle][Pro(cis-4-OPh)][Bip]-X2)
- EC50 [34]: 48.2 µM
- EC50 [35]: 2100 nM
- EC50 [36]: 240 nM
- EC50 [37]: 14.2 µM
- EC50 [38]: 11.3 µM
- EC50 [39]: 4.7 µM
- EC50 [40]: 10.5 µM
- EC50 [8]: 2300 nM
- EC50 [41]: 1500 nM
- EC50 [42]: 25.7 µM
- EC50 [43]: 640 nM
- EC50 [44]: 4.8 µM
- EC50 [11]: 1100 nM
